Data as given in ChEMBL document CHEMBL1909628, “Discovery of 6-substituted indole-3-glyoxylamides as lead antiprion agents with enhanced cell line activity, improved microsomal stability and low toxicity” (Eur J Med Chem, 2011).

Test system: not listed separately
Experiment: Antiprion activity against PrPsc infected in mouse SMB.s15 cells assessed as complete clearance of PrPSc after 5 days by dot blot analysis
Type: cell-based
Conditions: SMB.s15, 120 h
Method in brief: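 SMB.s15 cells (scrapie-infected, mesodermal origin) in Medium 199 with 10% newborn calf and 5% fetal calf serum, seeded at 12,000 cells/well, 24 h attachment. Compound added from DMSO stock via HBSS dilution, 5 days at 37 °C. Lysates dot-blotted, proteinase K digestion (1 h, 37 °C), guanidine thiocyanate, anti-PrP 6H4 mAb, ECL. Triplicate, PrPSc relative to DMSO-only control.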

SMILES	EC50
O=C(Nc1ccc(-n2cccn2)cc1)C(=O)c1c[nH]c2ccccc12	1 nM
Cc1ccc(NC(=O)C(=O)c2c[nH]c3cc(C#N)ccc23)cc1	10.9 nM
O=C(Nc1ccc(N2CCOCC2)cc1)C(=O)c1c[nH]c2ccccc12	9 nM
O=C(Nc1ccc(-n2cccc2)cc1)C(=O)c1c[nH]c2ccccc12	6 nM
Cc1ccc(NC(=O)C(=O)c2c[nH]c3cc(C(C)C)ccc23)cc1	610 nM
COc1ccc(NC(=O)C(=O)c2c[nH]c3cc([N+](=O)[O-])ccc23)cc1	10.5 nM
COc1ccc(NC(=O)C(=O)c2c[nH]c3c(Cl)cccc23)cc1	24 nM
Cc1ccc(NC(=O)C(=O)c2c[nH]c3c(Cl)cccc23)cc1	470 nM
O=C(Nc1ccc(-n2ccnc2)cc1)C(=O)c1c[nH]c2ccccc12	1.3 nM
Cc1cccc2[nH]cc(C(=O)C(=O)Nc3ccc(N4CCOCC4)cc3)c12	680 nM
Cc1ccc(NC(=O)C(=O)c2c[nH]c3cc(Cl)ccc23)cc1	100 nM
Cc1ccc(NC(=O)C(=O)c2c[nH]c3ccccc23)cc1	130 nM

Test system: not listed separately
Experiment: Solubility of the compound
Type: physicochemical
Conditions: not given

SMILES	solubility
Cn1ccc(-c2ccc(NC(=O)C(=O)c3c[nH]c4ccccc34)cc2)n1	Insoluble
O=C(Nc1ccc(-n2cccn2)cc1)C(=O)c1c[nH]c2ccccc12	Insoluble
O=C(Nc1ccc(-c2nnco2)cc1)C(=O)c1c[nH]c2ccccc12	Insoluble
O=C(Nc1ccc(-n2cncn2)cc1)C(=O)c1c[nH]c2ccccc12	Insoluble
O=C(Nc1ccc(-n2cccc2)cc1)C(=O)c1c[nH]c2ccccc12	Insoluble
O=C(Nc1ccc(-n2ccnc2)cc1)C(=O)c1c[nH]c2ccccc12	Insoluble

Species: Danio rerio
Experiment: Toxicity in zebrafish assessed as otic capsule deformities at 5 uM treated at 48 hrs post-fertilization measured after 3 days by acridine orange staining method
Type: organism-based
Conditions: in vivo, 72 h
Method in brief: (§1)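 Zebrafish larvae dosed at 5 uM from 48 hpf for three days (28 °C, E3 medium, 1% DMSO). Stained with acridine orange at 1 mg/mL in E3 for 30 min, then washed 3 × 10 min. Anesthetized with tricaine, mounted in 1% low-melt agarose with tricaine, and examined by microscopy for apoptosis and deformities.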

SMILES	Activity
O=C(Nc1ccc(-n2cccn2)cc1)C(=O)c1c[nH]c2ccccc12	Non-toxic

Species: Danio rerio
Experiment: Toxicity in zebrafish assessed as induction of apoptosis at 5 uM treated at 48 hrs post-fertilization measured after 3 days by acridine orange staining method
Type: organism-based
Conditions: in vivo, 72 h
Method in brief: as §1

SMILES	Activity
O=C(Nc1ccc(-n2cccn2)cc1)C(=O)c1c[nH]c2ccccc12	Non-toxic

Test system: not listed separately
Experiment: Antiprion activity against PrPsc infected in mouse ScN2a cells assessed as complete clearance of PrPSc after 5 days by ELISA
Type: cell-based
Conditions: 120 h
Method in brief: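 ScN2a cells (N2a infected with RML prion strain) seeded at 4×10^5 cells/well in MEM with 10% FBS, GlutaMax, geneticin. Compound added 4 h after seeding, 0.5% final DMSO, 5 days at 37 °C. Lysates captured on D18 Fab-coated ELISA plates overnight at 4 °C, HRP-D13 detection, ABTS, absorbance at 405 nm. Dose-response curves from three independent experiments.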

SMILES	EC50
O=C(Nc1ccc(-n2cccn2)cc1)C(=O)c1c[nH]c2ccccc12	14 nM
Cc1ccc(NC(=O)C(=O)c2c[nH]c3cc(C#N)ccc23)cc1	26 nM
O=C(Nc1ccc(N2CCOCC2)cc1)C(=O)c1c[nH]c2ccccc12	65 nM
COc1ccc(NC(=O)C(=O)c2c[nH]c3c(Cl)cccc23)cc1	247 nM
Cc1ccc(NC(=O)C(=O)c2c[nH]c3c(Cl)cccc23)cc1	1260 nM
O=C(Nc1ccc(-n2ccnc2)cc1)C(=O)c1c[nH]c2ccccc12	16 nM
Cc1ccc(NC(=O)C(=O)c2c[nH]c3ccccc23)cc1	206 nM

Species: Danio rerio
Experiment: Toxicity in zebrafish assessed as yolk deformities at 5 uM treated at 48 hrs post-fertilization measured after 3 days by acridine orange staining method
Type: organism-based
Conditions: in vivo, 72 h
Method in brief: as §1

SMILES	Activity
O=C(Nc1ccc(-n2cccn2)cc1)C(=O)c1c[nH]c2ccccc12	Non-toxic

Species: Danio rerio
Experiment: Toxicity in zebrafish assessed as swim bladder deformities at 5 uM treated at 48 hrs post-fertilization measured after 3 days by acridine orange staining method
Type: organism-based
Conditions: in vivo, 72 h
Method in brief: as §1

SMILES	Activity
O=C(Nc1ccc(-n2cccn2)cc1)C(=O)c1c[nH]c2ccccc12	Non-toxic

Test system: ScN2a
Experiment: Cytotoxicity against mouse ScN2a cells up to 32 uM
Type: cell-based
Conditions: not given
Method in brief: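 ScN2a cells seeded separately in 96-well plates. Calcein cell viability assay run in parallel with the ELISA screen, up to 32 uM maximum.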

SMILES	Activity
O=C(Nc1ccc(-n2cccn2)cc1)C(=O)c1c[nH]c2ccccc12	Non-toxic
Cc1ccc(NC(=O)C(=O)c2c[nH]c3cc(C#N)ccc23)cc1	Non-toxic
O=C(Nc1ccc(N2CCOCC2)cc1)C(=O)c1c[nH]c2ccccc12	Non-toxic
O=C(Nc1ccc(-n2cccc2)cc1)C(=O)c1c[nH]c2ccccc12	Non-toxic
Cc1ccc(NC(=O)C(=O)c2c[nH]c3cc(C(C)C)ccc23)cc1	Non-toxic
COc1ccc(NC(=O)C(=O)c2c[nH]c3cc([N+](=O)[O-])ccc23)cc1	Non-toxic
COc1ccc(NC(=O)C(=O)c2c[nH]c3c(Cl)cccc23)cc1	Non-toxic
Cc1ccc(NC(=O)C(=O)c2c[nH]c3c(Cl)cccc23)cc1	Non-toxic
O=C(Nc1ccc(-n2ccnc2)cc1)C(=O)c1c[nH]c2ccccc12	Non-toxic
Cc1cccc2[nH]cc(C(=O)C(=O)Nc3ccc(N4CCOCC4)cc3)c12	Non-toxic
Cc1ccc(NC(=O)C(=O)c2c[nH]c3cc(Cl)ccc23)cc1	Non-toxic
Cc1ccc(NC(=O)C(=O)c2c[nH]c3ccccc23)cc1	Non-toxic

Test system: not listed separately
Experiment: Metabolic stability in mouse liver microsomes assessed as compound remaining after 30 mins by HPLC analysis
Type: ADME, Microsome
Conditions: read-out: Stability
Method in brief: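 Mouse liver microsomes (0.5 mg/mL stock) in 0.2 M potassium phosphate pH 7.0 with DL-isocitrate, MgCl2 and isocitrate dehydrogenase. Preincubated 5 min at 37 °C, then started with NADPH. Sampled at t=0 and after 30 min at 37 °C, quenched in ice-cold acetonitrile with internal standard. Analysed by C18 HPLC, UV at 267 nm, in triplicate.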

SMILES	remaining at 0.5 h
O=C(Nc1ccc(-n2cccn2)cc1)C(=O)c1c[nH]c2ccccc12	93.6%
Cc1ccc(NC(=O)C(=O)c2c[nH]c3cc(C#N)ccc23)cc1	88.2%
Cc1ccc(NC(=O)C(=O)c2c[nH]c3cc(C(C)C)ccc23)cc1	82.6%
COc1ccc(NC(=O)C(=O)c2c[nH]c3cc([N+](=O)[O-])ccc23)cc1	90%
Cc1ccc(NC(=O)C(=O)c2c[nH]c3cc(Cl)ccc23)cc1	85.6%
Cc1ccc(NC(=O)C(=O)c2c[nH]c3ccccc23)cc1	64.9%

Species: Danio rerio
Experiment: (§2) Toxicity in zebrafish assessed as mortality rate at 5 uM measured after 72 hrs
Type: organism-based
Conditions: in vivo, 72 h, 5 µM
Method in brief: (§3)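 AB wild-type zebrafish embryos dechorionated with pronase at 48 hpf, 3 per well in methylene blue-free E3 medium. Dosed at 5 uM from 10 mM DMSO stocks (1% v/v DMSO). Kept at 28 °C for 72 h without food; survival scored at day 5 versus vehicle controls. Two experiments, each in triplicate.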

SMILES	Activity
Cc1ccc(NC(=O)C(=O)c2c[nH]c3ccccc23)cc1	Non-toxic

Test system: not listed separately
Experiment: as §2
Type: organism-based, Danio rerio
Conditions: in vivo, read-out: Activity
Method in brief: as §3

SMILES	mortality at 72 h, 5 µM
Cc1ccc(NC(=O)C(=O)c2c[nH]c3cc(C#N)ccc23)cc1	20%
O=C(Nc1ccc(N2CCOCC2)cc1)C(=O)c1c[nH]c2ccccc12	20%
Cc1ccc(NC(=O)C(=O)c2c[nH]c3cc(C(C)C)ccc23)cc1	20%
Cc1ccc(NC(=O)C(=O)c2c[nH]c3c(Cl)cccc23)cc1	20%
Cc1cccc2[nH]cc(C(=O)C(=O)Nc3ccc(N4CCOCC4)cc3)c12	20%
Cc1ccc(NC(=O)C(=O)c2c[nH]c3cc(Cl)ccc23)cc1	20%

Species: Danio rerio
Experiment: (§4) Toxicity in zebrafish assessed as organism survival at 5 uM treated at 48 hrs post-fertilization measured after 3 days
Type: organism-based
Conditions: in vivo, 72 h, 5 µM
Method in brief: as §3

SMILES	Activity
O=C(Nc1ccc(-n2cccn2)cc1)C(=O)c1c[nH]c2ccccc12	Toxic
O=C(Nc1ccc(N2CCOCC2)cc1)C(=O)c1c[nH]c2ccccc12	Toxic
O=C(Nc1ccc(-n2cccc2)cc1)C(=O)c1c[nH]c2ccccc12	Toxic
COc1ccc(NC(=O)C(=O)c2c[nH]c3cc([N+](=O)[O-])ccc23)cc1	Toxic
COc1ccc(NC(=O)C(=O)c2c[nH]c3c(Cl)cccc23)cc1	Toxic
Cc1cccc2[nH]cc(C(=O)C(=O)Nc3ccc(N4CCOCC4)cc3)c12	Toxic
Cc1ccc(NC(=O)C(=O)c2c[nH]c3ccccc23)cc1	Toxic

Test system: not listed separately
Experiment: as §4
Type: organism-based, Danio rerio
Conditions: in vivo
Method in brief: as §3

SMILES	survival at 72 h, 5 µM
Cc1ccc(NC(=O)C(=O)c2c[nH]c3cc(C#N)ccc23)cc1	100%
Cc1ccc(NC(=O)C(=O)c2c[nH]c3c(Cl)cccc23)cc1	100%
Cc1ccc(NC(=O)C(=O)c2c[nH]c3cc(Cl)ccc23)cc1	100%

Test system: not listed separately
Experiment: Cytotoxicity against mouse SMB.s15 cells at 20 uM after 5 days by MTT assay
Type: cell-based
Conditions: smb.s15, 120 h
Method in brief: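 SMB.s15 cells at 12,000 cells/well, exposed to compound for 5 days at 37 °C (DMSO stock diluted via HBSS into medium). Viability measured by MTT assay per the reagent's standard protocol.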

SMILES	Activity
O=C(Nc1ccc(-n2cccn2)cc1)C(=O)c1c[nH]c2ccccc12	Non-toxic
Cc1ccc(NC(=O)C(=O)c2c[nH]c3cc(C#N)ccc23)cc1	Non-toxic
O=C(Nc1ccc(N2CCOCC2)cc1)C(=O)c1c[nH]c2ccccc12	Non-toxic
O=C(Nc1ccc(-n2cccc2)cc1)C(=O)c1c[nH]c2ccccc12	Non-toxic
Cc1ccc(NC(=O)C(=O)c2c[nH]c3cc(C(C)C)ccc23)cc1	Non-toxic
COc1ccc(NC(=O)C(=O)c2c[nH]c3cc([N+](=O)[O-])ccc23)cc1	Non-toxic
COc1ccc(NC(=O)C(=O)c2c[nH]c3c(Cl)cccc23)cc1	Non-toxic
Cc1ccc(NC(=O)C(=O)c2c[nH]c3c(Cl)cccc23)cc1	Non-toxic
O=C(Nc1ccc(-n2ccnc2)cc1)C(=O)c1c[nH]c2ccccc12	Non-toxic
Cc1cccc2[nH]cc(C(=O)C(=O)Nc3ccc(N4CCOCC4)cc3)c12	Non-toxic
Cc1ccc(NC(=O)C(=O)c2c[nH]c3cc(Cl)ccc23)cc1	Non-toxic
Cc1ccc(NC(=O)C(=O)c2c[nH]c3ccccc23)cc1	Non-toxic
